Data reported in PMC3705663 (The Indian Journal of Medical Research, 2013).

Assays:
[1] = target: HIV-1 integrase (Human immunodeficiency virus type 1 group M subtype B, UniProt P04585); assay: Integrase assay; assay type: biochemical; conditions: tested upto 50 μg/ml; positive control sodium azide; data not shown
Summary of the method: (§1)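 Enzyme inhibition was measured with a commercial kit for each enzyme, following the manufacturer's instructions. Inhibition values are mean ± SEM of three independent experiments.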

[2] = test system: HIV integrase; conditions: previous study; cited from earlier work
[3] = target: HIV-1 protease (Human immunodeficiency virus type 1 group M subtype B, UniProt P04585); assay: Protease assay; assay type: biochemical; conditions: reference control saquinavir 1 μM
Summary of the method: as §1

[4] = test system: HIV-1 NL4.3; assay: Inhibition of HIV infection in CEM-GFP cells-based assay; assay type: cell-based
Summary of the method: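 CEM-GFP cells (CD4+ T-lymphocytic line, GFP under HIV-1 LTR) were infected with HIV-1 NL4.3 at MOI 0.05. They were then plated at 2.0 × 10^5/well with varying test compound concentrations for up to 8 days. AZT served as positive control and solvents as negative controls. Cell lysates were read for GFP fluorescence (ex 485/em 520 nm). % inhibition was taken versus untreated infected cells, and IC50 was obtained by nonlinear curve fitting.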

[5] = test system: HIV; conditions: from other plant sources; cited from earlier work
[6] = test system: HIV-1 NL4.3; assay: Inhibition of HIV infection in TZM-bl cells-based assay; assay type: cell-based
Summary of the method: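 TZM-bl cells (HeLa-derived, CD4/CCR5/CXCR4, LTR-driven luciferase) were seeded at 4 × 10^4/well overnight. HIV-1 NL4.3 (MOI 0.05) was pretreated with test compound for 1 h at 37°C, added to cells in duplicate for 4 h, then washed off with cold PBS. Cells were cultured 48 h in fresh medium with compound, lysed by freeze-thaw and read for luciferase. AZT served as positive control. % inhibition was taken versus untreated infected cells; IC50 by nonlinear fit.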

[7] = target: HIV-1 RT (Human immunodeficiency virus type 1 group M subtype B, UniProt P04585); assay: Reverse transcriptase assay; assay type: biochemical; conditions: reference control nevirapine 1 μM
Summary of the method: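 HIV-1 reverse transcriptase inhibition was measured with a commercial RT assay kit following the manufacturer's protocol. Data are mean ± SEM of three independent experiments.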

| SMILES | inhibition of HIV-1 integrase activity (in words) [1] | HIV integrase inhibitory activity (in words) [2] | inhibition of HIV-1 protease activity (in words) ([3]; listed as ellagic acid) | inhibition of HIV-1 protease activity (in words) ([3]; listed as ellagic acid (compound G)) | anti-HIV activity (in words) [4] | anti-HIV activity (in words) [5] | anti-HIV activity (in words) [6] | inhibition of HIV-1 RT activity (in words) [7] |
| --- | --- | --- | --- | --- | --- | --- | --- | --- |
| O=c1oc2c(O)c(O)cc3c(=O)oc4c(O)c(O)cc1c4c23 [Ellagic acid (G), ellagic acid] | did not show any significant inhibition | shown to have HIV integrase inhibitory activity | inhibited the HIV-1 protease activity | dose-dependent inhibition | consistent anti-HIV activity | reported for their anti-HIV activity | consistent anti-HIV activity |  |
| C[C@@H]1O[C@@H](OC[C@H]2O[C@@H](Oc3c(-c4ccc(O)c(O)c4)oc4cc(O)cc(O)c4c3=O)[C@H](O)[C@@H](O)[C@@H]2O)[C@H](O)[C@H](O)[C@H]1O [Rutin (E), rutin] |  |  |  |  | did not show any significant anti-HIV activity |  | did not show any significant anti-HIV activity |  |
| O=C(O)c1cc(O)c(O)c(O)c1 [Gallic acid (F), gallic acid] | did not show any significant inhibition |  |  |  | potent anti-HIV activity | reported for their anti-HIV activity | potent anti-HIV activity | dose dependent inhibition |
